The subject of data set [1] is Human immunodeficiency virus 1. Kind of data set: Antiviral activity against HIV1 NL4-3 infected in human MT2 cells measured after 3 to 4 days in presence of human serum albumin by luciferase reporter gene assay. It is filed as functional, organism-based. The note with it: Human immunodeficiency virus 1, NL4-3, MT2. (In general: Reporter assays use an easily measured gene product as a stand-in for the process of interest.)

The nature of data set [2]: Stability of the compound in human liver microsomes assessed as parent compound remaining at 0.5 uM measured after 10 mins in presence of NADPH by LC-MS/MS analysis. The note with it: read-out: Stability. The data set is classed as ADME, Microsome. In a few lines:
(§1)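 CYP-mediated turnover: 0.5 μM compound with human or rat liver microsomes (1 mg/mL) in 100 mM sodium phosphate pH 7.4, 6.6 mM MgCl2, 37 °C; started with NADPH, DMSO 0.014%. Samples quenched at 0 and 10 min; parent remaining by LC-MS/MS; duplicate.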
Background: Liver microsomes are vesicles of endoplasmic reticulum, rich in cytochrome P450 enzymes.

The nature of data set [3]: Volume of distribution at steady state in Sprague-Dawley rat at 1 mg/kg, iv infusion for 10 mins or 5 mg/kg, po administered via gavage by LC-MS/MS analysis. The note with it: in vivo, read-out: Vdss. It is filed as ADME, organism-based. In a few lines: (§2)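 Rats given iv via implanted venous cannula as 10 min infusion, or oral gavage after overnight fast; vehicle 10% dimethylacetamide/90% PEG400 for both routes. Plasma from venous-port blood, treated with CH3CN containing internal standard, analysed by LC-MS/MS; oral plasma levels followed 24 h after 5 mg/kg. Parameters by noncompartmental analysis of concentration-time data.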

Data set [4] can be described thus: Clearance in Sprague-Dawley rat at 1 mg/kg, iv infusion for 10 mins or 5 mg/kg, po administered via gavage by LC-MS/MS analysis. It is filed as ADME, organism-based. The note with it: in vivo. In a few lines: as §2
Data set [5] can be described thus: Oral bioavailability in Sprague-Dawley rat at 5 mg/kg administered via gavage by LC-MS/MS analysis. It is filed as ADME, organism-based. The note with it: in vivo. In a few lines:
as §2

Data set [6] can be described thus: Cmax in Sprague-Dawley rat at 1 mg/kg, iv infusion for 10 mins or 5 mg/kg, po administered via gavage by LC-MS/MS analysis. The data set is classed as ADME, organism-based. The following applies: in vivo. The gist of the method: as §2
The nature of data set [7]: Cytotoxicity against human MT2 cells measured after 4 days by XTT assay. The data set is classed as cell-based. In a few lines: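 MT-2 cell viability measured by XTT after 4 days of compound exposure, run in parallel with the antiviral assay; CC50 from n ≥ 2 determinations.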
For orientation: Tetrazolium dyes change colour on reduction, which living cells bring about.

Data set [8] can be described thus: Stability of the compound in rat liver microsomes assessed as parent compound remaining at 0.5 uM measured after 10 mins in presence of NADPH by LC-MS/MS analysis. The note with it: read-out: Stability. It is filed as ADME, Microsome. The gist of the method: as §1
Data set [9] can be described thus: AUC (0 to 24 hrs) in Sprague-Dawley rat at 1 mg/kg, iv infusion for 10 mins or 5 mg/kg, po administered via gavage by LC-MS/MS analysis. The data set is classed as ADME, organism-based. The following applies: in vivo. The gist of the method:
as §2

Data set [10] relates to Human immunodeficiency virus 1. Kind of data set: Antiviral activity against HIV1 NL4-3 infected in human MT2 cells measured after 3 to 4 days by luciferase reporter gene assay. It is filed as functional, organism-based. The note with it: Human immunodeficiency virus 1, NL4-3, MT2.
Data set [11] has as its system Human immunodeficiency virus 1. Kind of data set: Selectivity ratio of EC50 for HIV1 NL4-3 infected in human MT2 cells in presence of human serum albumin to EC50 for HIV1 NL4-3 infected in human MT2 cells in absence of human serum albumin. The data set is classed as functional.
Data set [12] in a line: Half life in Sprague-Dawley rat at 1 mg/kg, iv infusion for 10 mins or 5 mg/kg, po administered via gavage by LC-MS/MS analysis. The following applies: in vivo. It is filed as ADME, organism-based. The gist of the method:
as §2

Data set [13] in a line: Permeability of the compound in pH 7.4 buffer at 100 uM measured after 4 hrs by sandwich-PAMPA. The data set is classed as ADME. The following applies: read-out: permeability. The gist of the method: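 Parallel artificial membrane permeability: compound at 100 μM in donor buffer pH 7.4, permeating to acceptor through artificial membrane over 4 h; donor, acceptor and t0 solutions read by UV plate reader; triplicate.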

The nature of data set [14]: Tmax in Sprague-Dawley rat at 1 mg/kg, iv infusion for 10 mins or 5 mg/kg, po administered via gavage by LC-MS/MS analysis. The data set is classed as ADME, organism-based. The following applies: in vivo. In a few lines: as §2
Data set [15] in a line: Therapeutic index, ratio of CC50 for human MT2 cells to EC50 for HIV1 NL4-3 infected in human MT2 cells. It is filed as toxicity, cell-based. The following applies: read-out: Ratio CC50/EC50.

Broadly, the EC50 is the concentration that produces a half-maximal response. The term bioavailability denotes the share of a dose that reaches the circulation, judged against a reference dose that is usually intravenous. One may read the Cmax as the maximum level reached in the sampled fluid or tissue. The term CC50 denotes the concentration at which the toxic effect on the cells reaches its halfway point. By AUC(0-t) is commonly meant exposure summed from dosing to a finite time, without extrapolation to infinity. Read a high AUC(0-t) as high exposure. Broadly, the half-life is the time needed for the level to fall by half in the phase considered. As a reminder, the Tmax is the time from dosing to the highest level.

Take `Cc1ccccc1-c1cccc(-c2cc3nc(C)c([C@H](OC(C)(C)C)C(=O)O)c(-c4cc(F)c5c(c4C)CCCO5)n3n2)c1`: the EC50 is 30 nM in data set [1] and 6 nM in [10]. For the same compound, the remaining at 10 min, 0.5 µM was 95% in data set [2] and 97% in data set [8]. The Vd in data set [3] is 0.5 L/kg. Also, the clearance in data set [4] was 7.1 mL/min/kg. Further, in data set [5], the bioavailability is 32%. Moreover, the highest level in data set [6] (Cmax) was 1290 nM. The compound further yielded a CC50 at 96 h in [7] of 28200 nM. Also, the AUC(0-t) in data set [9] is 6.3 µM·h. Besides, in [11], the “Ratio EC50” value was determined as 5. The same compound showed a half-life in data set [12] of 4.1 h. Further, the Papp at 4 h, 100 µM in [13] was determined as 47.1 ×10⁻⁶ cm/s. Further, the Tmax in data set [14] was found to be 3 h. Also, the selectivity ratio in data set [15] is 4690.

With `COc1ccccc1-c1cccc(-c2cc3nc(C)c([C@H](OC(C)(C)C)C(=O)O)c(-c4cc(F)c5c(c4C)CCCO5)n3n2)c1`, the EC50 in [1] came out at 30 nM; in [10], 6 nM. Besides, the remaining at 10 min, 0.5 µM in [2] and in data set [8] was 99% in each case. In data set [3], the Vd was 1.8 L/kg. This compound also yielded a clearance in [4] of 28 mL/min/kg. The compound also came in with a bioavailability in data set [5] of 59%. Also, in [6], the Cmax turned out to be 1110 nM. Further, in data set [7], it took 23500 nM to reach half-maximal cytotoxicity (CC50 at 96 h). Besides, the AUC(0-t) in data set [9] was 2.99 µM·h. Further, the “Ratio EC50” value in [11] amounted to 5. Moreover, in [12], the half-life is 3 h. For the same compound, the Papp at 4 h, 100 µM in data set [13] turned out to be 76.5 ×10⁻⁶ cm/s. In addition, in [14], the Tmax is 2.3 h. Besides, in data set [15], the selectivity ratio was determined as 3920.

For the compound `Cc1nc2cc(-c3cccc(-c4ccccc4F)c3)nn2c(-c2cc(F)c3c(c2C)CCCO3)c1[C@H](OC(C)(C)C)C(=O)O`, the figures for the EC50 in data set [1] and in [10] were 19 nM and 3 nM, respectively. Besides, the remaining at 10 min, 0.5 µM in data set [2] came to 100%; in data set [8] it was 89%. In data set [3], the Vd is 0.7 L/kg. Further, the clearance in [4] was 13 mL/min/kg. In data set [5], the bioavailability amounted to 44%. Moreover, in data set [6], the peak concentration (Cmax) stood at 803 nM. In [7], this compound showed a CC50 at 96 h of 19100 nM. In data set [9], this compound gave an AUC(0-t) of 4.73 µM·h. Further, the “Ratio EC50” value in [11] came out at 6. Besides, the half-life in data set [12] is 2 h. Besides, the Papp at 4 h, 100 µM in data set [13] is 60.8 ×10⁻⁶ cm/s. Besides, the time to peak (Tmax) in data set [14] was 2.7 h. The selectivity ratio in data set [15] stood at 6360.

Values taken from ChEMBL document CHEMBL4402570, “Discovery and Optimization of Novel Pyrazolopyrimidines as Potent and Orally Bioavailable Allosteric HIV-1 Integrase Inhibitors” (J Med Chem, 2020).
